The subject of data set [1] is REH. Description: Antiproliferative activity in human REH cells assessed as inhibition of cell proliferation at 50 uM incubated for 72 hrs by CCK8 assay. It is filed as functional. A digest of the protocol:
(§1)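 REH (Ph-negative, peripheral blood derived) and SupB15 (Ph-positive, bone marrow derived) B-ALL cells seeded at 50,000 cells/well in 96-well plates. Single test concentration of 50 μM (final) for 72 h, with untreated cells as controls. Proliferation read by CCK-8 (reagent 2 h at 37° C, absorbance 450 nm). Mean ± SEM, N = 3.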

Data set [2] concerns SUP-B15. Description: Antiproliferative activity in human SUP-B15 cells assessed as inhibition of cell proliferation at 50 uM incubated for 72 hrs by CCK8 assay. Format: functional, cell-based. A digest of the protocol:
as §1
For orientation: Tetrazolium assays rely on reduction of a dye to a coloured formazan, in cell work by metabolically active cells.

For data set [3], the system named is REH. Description: Antiproliferative activity in human REH cells assessed as inhibition of cell proliferation incubated for 72 hrs by CCK8 assay. It is filed as functional, cell-based. Put shortly: (§2)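 Dose-response in REH and SupB15 cells. Proliferation read by CCK-8 after 72 h of compound exposure (reagent 2 h at 37° C, absorbance 450 nm). IC50 taken from the dose-response curve.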

Data set [4] concerns SUP-B15. Description: Antiproliferative activity in human SUP-B15 cells assessed as inhibition of cell proliferation incubated for 72 hrs by CCK8 assay. Format: functional, cell-based. The following applies: SUP-B15, 72 h. A digest of the protocol:
as §2

For data set [5], the system named is REH. Description: Induction of cell death in human REH cells co-cultured with bone marrow stromal cells assessed as reduction in live cell population of suspended floater cells at 20 to 40 uM. Format: functional, cell-based. A digest of the protocol: (§3)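 REH leukemic cells in co-culture with bone marrow stromal cells. Two fractions were scored: suspended floaters (FL), and phase dim (PD) cells lying beneath the stromal layer. Read-outs were live cell population and cell death.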

Data set [6] relates to REH. Description: Induction of cell death in human REH cells co-cultured with bone marrow stromal cells assessed as reduction in live cell population of phase dim cells buried underneath bone marrow stromal layer at 20 to 40 uM. Format: functional, cell-based. A digest of the protocol:
as §3

Data set [7] concerns REH. Put plainly: Induction of cell death in human REH cells co-cultured with bone marrow stromal cells assessed as increase in cell death of suspended floater cells at 20 to 40 uM. It is filed as functional, cell-based. Put shortly:
as §3

Data set [8] deals with REH. Description: Induction of cell death in human REH cells co-cultured with bone marrow stromal cells assessed as increase in cell death of phase dim cells buried underneath bone marrow stromal layer at 20 to 40 uM. Format: functional, cell-based. A digest of the protocol:
as §3

For a further data set, the target named is Albumin (Homo sapiens, UniProt P02768). Put plainly: Binding affinity to serum albumin (unknown origin) at 1 to 100 uM. It is filed as ADME. Conditions: read-out: PB.
Chain of Albumin (P02768 whole entry): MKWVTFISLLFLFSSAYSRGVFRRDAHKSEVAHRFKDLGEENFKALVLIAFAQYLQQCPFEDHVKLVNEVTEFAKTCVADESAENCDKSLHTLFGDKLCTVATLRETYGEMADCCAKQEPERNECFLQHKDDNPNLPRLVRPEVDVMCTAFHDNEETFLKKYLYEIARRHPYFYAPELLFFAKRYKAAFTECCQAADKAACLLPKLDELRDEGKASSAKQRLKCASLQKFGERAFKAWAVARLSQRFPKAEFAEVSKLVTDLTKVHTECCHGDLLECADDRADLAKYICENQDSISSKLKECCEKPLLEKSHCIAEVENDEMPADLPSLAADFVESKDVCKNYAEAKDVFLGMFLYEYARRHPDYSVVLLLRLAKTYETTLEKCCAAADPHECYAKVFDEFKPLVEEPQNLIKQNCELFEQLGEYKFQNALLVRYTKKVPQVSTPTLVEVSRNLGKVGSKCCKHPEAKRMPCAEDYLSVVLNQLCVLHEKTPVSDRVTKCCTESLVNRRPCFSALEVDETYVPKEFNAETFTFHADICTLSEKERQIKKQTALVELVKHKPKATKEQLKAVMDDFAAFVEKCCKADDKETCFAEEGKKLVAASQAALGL

Active and inactive are the calls of the source. The rule behind the calls is not given here. Some results are limits rather than exact numbers.

A word on the inhibition: it is the share of the control response that was lost under treatment. `Cc1cc(CNC(=O)C2C(c3ccc(F)cc3)C2(C)C)ccn1` (configuration not stated): in the data set with REH [1], the inhibition result is “Active”. Moreover, the inhibition result with SUP-B15 [2] is “inactive”.
Regarding `Cc1nc[nH]c1CCCCNC(=O)C1C(c2ccc(F)cc2)C1(C)C` (configuration not stated), the inhibition entry with REH [1] is “Active”. For the same compound, the inhibition entry in the data set on SUP-B15 [2] is “inactive”.
For the compound `CC1(C)C(C(=O)NCc2noc(-c3ccco3)n2)C1c1ccc(F)cc1` (configuration not stated), the inhibition result in the data set with REH [1] is “Active”. Further, the inhibition result in the data set on SUP-B15 [2] is “inactive”.
Consider `CC1(C)C(C(=O)NCCCc2cnc(N)s2)C1c1ccc(F)cc1` (configuration not stated), for which the inhibition entry in the data set on REH [1] was “Active”. The inhibition result in the data set on SUP-B15 [2] is “inactive”.
For `Cc1nccn1-c1ccccc1CNC(=O)C1C(c2ccc(F)cc2)C1(C)C` (configuration not stated), the inhibition result in the data set on REH [1] was “Active”. Moreover, the inhibition result in the data set with SUP-B15 [2] is “inactive”.
What is called IC50 is the concentration that gives 50% inhibition. As to `CCc1c(C)nn(CCNC(=O)C2C(c3ccc(F)cc3)C2(C)C)c1C` (configuration not stated), the inhibition at 50 µM in the data set with REH [1] is more than 50%. Also, the inhibition result in the data set on SUP-B15 [2] was “Active”. Moreover, the figures for the half-inhibitory concentration (IC50) in the data set on REH [3] and in the data set with SUP-B15 [4] were 16.5 µM and 44.7 µM, respectively. The result in the data set on REH [5], with REH [6], with REH [7] and in the data set with REH [8] was Active. Further, the fraction unbound at up to 100 µM on Albumin is more than 0.95.
Regarding `CSc1ncc(CNC(=O)C2C(c3ccc(F)cc3)C2(C)C)n1C` (configuration not stated), the inhibition entry in the data set on REH [1] was “Active”. In addition, in the data set on SUP-B15 [2], the inhibition result is “inactive”.
With `CC1(C)C(C(=O)NCCCN2CCOCC2)C1c1ccc(F)cc1` (configuration not stated), the inhibition result in the data set with REH [1] is “Active”. Also, the inhibition result in the data set on SUP-B15 [2] is “inactive”.
The matching figures for `CC1(C)C(C(=O)N2CCC3(CCCO3)CC2)C1c1ccc(F)cc1` (configuration not stated): “Active” and “inactive”.
Take `COCc1cc(CNC(=O)C2C(c3ccc(F)cc3)C2(C)C)n[nH]1` (configuration not stated): in the data set on REH [1], the inhibition entry is “Active”. Further, the inhibition entry with SUP-B15 [2] was “inactive”.
Take `CC1(C)C(C(=O)NCC2CCC(C(=O)O)CC2)C1c1ccc(F)cc1` (configuration not stated): the inhibition result with REH [1] is “Active”. Further, the inhibition entry in the data set on SUP-B15 [2] was “inactive”.
Take `CN1CC2(CCC1=O)CCN(C(=O)C1C(c3ccc(F)cc3)C1(C)C)CC2` (configuration not stated): the inhibition result in the data set with REH [1] is “Active”. For the same compound, the inhibition entry in the data set on SUP-B15 [2] was “inactive”.
For `Cc1cccc(=O)n1CCCNC(=O)C1C(c2ccc(F)cc2)C1(C)C` (configuration not stated), in the data set with REH [1], the inhibition entry is “Active”. Also, in the data set on SUP-B15 [2], the inhibition entry is “inactive”.
As to `CC1(C)C(C(=O)N2CC(c3cccnc3)C2)C1c1ccc(F)cc1` (configuration not stated), the inhibition result in the data set with REH [1] was “Active”. Besides, in the data set with SUP-B15 [2], the inhibition entry was “inactive”.
Consider `CC1(C)C(C(=O)N2CCN(c3cnccn3)CC2)C1c1ccc(F)cc1` (configuration not stated), for which the inhibition entry in the data set on REH [1] was “Active”. In addition, the inhibition entry in the data set on SUP-B15 [2] was “inactive”.
As to `CC1C=NN=C1C(C)NC(=O)C1C(c2ccc(F)cc2)C1(C)C` (configuration not stated), the inhibition entry in the data set on REH [1] is “Active”. Moreover, the inhibition entry with SUP-B15 [2] was “inactive”.
In the case of `Cc1cccnc1CN1CCN(C(=O)C2C(c3ccc(F)cc3)C2(C)C)CC1` (configuration not stated), the inhibition result in the data set on REH [1] was “Active”. Moreover, the inhibition entry in the data set with SUP-B15 [2] was “inactive”.
As for `Cc1cnc(CNC(=O)C2C(c3ccc(F)cc3)C2(C)C)cn1` (configuration not stated), the inhibition entry with REH [1] is “Active”. The inhibition result with SUP-B15 [2] is “inactive”.
In the case of `CSCc1nc(CNC(=O)C2C(c3ccc(F)cc3)C2(C)C)no1` (configuration not stated), in the data set on REH [1], the inhibition entry is “Active”. In addition, in the data set on SUP-B15 [2], the inhibition result was “inactive”.
Take `CC1(C)C(C(=O)NCCNc2cccnc2)C1c1ccc(F)cc1` (configuration not stated): in the data set with REH [1], the inhibition entry is “Active”. Also, in the data set on SUP-B15 [2], the inhibition result was “inactive”.
